Results from paper PMC8713577 (ACS infectious diseases, 2021).
Values after ≈ are worked out from the molar mass of the structure shown. Like-named read-outs stand apart in the source and are kept apart here.

Assays:
S. aureus ATCC 29213 [1] = assay: Resistance frequency, large inoculum method; assay type: cell-based, Staphylococcus aureus; details: 2, 4, 8, 16, 32X the MIC
S. aureus ATCC 29213 [2] = assay: MIC, CLSI broth microdilution; assay type: cell-based, Staphylococcus aureus; details: for antibacterial activity relative to FA: S. aureus ATCC 29213, MIC; for MIC fold worse than FA: S. aureus ATCC 29213
Summary of the method: (§1)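 Broth microdilution followed CLSI, in cation-adjusted Mueller-Hinton broth in round-bottom wells, run in biological triplicate. Reference strains came from ATCC.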

[3] = system: human foreskin fibroblast-1 cells (HFF-1); assay: Cell viability, Alamar Blue, 72 h; assay type: cell-based
Summary of the method: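 HFF-1 fibroblasts were grown in DMEM with 15% fetal bovine serum, 100 μg/mL penicillin and 100 μg/mL streptomycin at 37 °C under 5% CO2. Cells were harvested, seeded and left to adhere. They were exposed to compounds in DMSO (1% final) for 72 h, and viability was then read by Alamar Blue. Raptinal (20 μM) served as the dead control.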

S. aureus = assay: MIC shift in 50% human serum; assay type: cell-based, Staphylococcus aureus
Summary of the method: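 The CLSI broth microdilution MIC in cation-adjusted Mueller-Hinton broth was repeated against S. aureus with 50% human serum (ultrafiltrate, 30K Dalton membrane-filtered, unspecified gender) in the medium. Testing was in biological triplicate.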

[4] = system: six clinical isolates of E. faecium (VRE); assay: MIC against clinical isolates of E. faecium; assay type: cell-based, Enterococcus faecium; details: for activity against VRE clinical isolates: E. faecium clinical isolates with high levels of vancomycin resistance
[5] = system: clinical isolates of S. aureus / staphylococci resistant to FA; details: cited from earlier work
[6] = human, in vivo; cited from earlier work
E. faecium ATCC 19434 = assay: MIC against sensitive E. faecium; assay type: cell-based, Enterococcus faecium
Summary of the method: as §1

[7] = system: S. aureus strains in the United States; details: analysis conducted in 2011; cited from earlier work
S. aureus (FA-32X-B) = assay: Neutropenic thigh infection burden study, FA-resistant strain; assay type: in vivo, CD-1 mice; details: 50 mg/kg IP at 1, 2, 3 h postinfection, 8 h postinfection
[8] = mouse, in vivo
[9] = system: 29 clinical isolates of S. aureus; assay: MIC against multidrug-resistant clinical isolates of S. aureus; assay type: cell-based, Staphylococcus aureus; details: 29 multidrug-resistant clinical isolates
[10] = system: strains of S. aureus ATCC 29213 resistant to FA-CP; assay: MIC against FA-CP-resistant mutant strains; assay type: cell-based, Staphylococcus aureus
[11] = system: FA-resistant strains of S. aureus ATCC 29213; assay type: cell-based, Staphylococcus aureus
[12] = Mouse maximum tolerated dose / tolerability
S. aureus ATCC BAA-1721 = assay: MIC against S. aureus strain harboring the fusC gene; assay type: cell-based, Staphylococcus aureus; details: S. aureus ATCC BAA-1721, fusC gene

## CC(=O)OC1CC2(C)C(CC(O)C3C4(C)CCC(O)C(C)C4CCC32C)C1=C(CCC=C1CCCCC1)C(=O)O (stereo not shown) [compound 26]
S. aureus ATCC 29213 [1]
  resistance frequency relative to FA: only displayed an improvement at 32X the MIC
S. aureus ATCC 29213 [2]; S. aureus ATCC 29213, CLSI
  MIC: 0.125 mg/L (≈ 0.225 µM)
S. aureus ATCC 29213 [2]
  antibacterial activity relative to FA: equipotent activity to FA
[3]; HFF-1 cells, 72 h
  IC50: > 50 µM
S. aureus
  shift in MIC in 50% human serum compared to FA: very similar

## CN[C@H](CC(C)C)C(=O)N[C@H]1C(=O)N[C@@H](CC(N)=O)C(=O)N[C@H]2C(=O)N[C@H]3C(=O)N[C@H](C(=O)N[C@H](C(=O)O)c4cc(O)cc(O)c4-c4cc3ccc4O)[C@H](O)c3ccc(c(Cl)c3)Oc3cc2cc(c3O[C@@H]2O[C@H](CO)[C@@H](O)[C@H](O)[C@H]2O[C@H]2C[C@](C)(N)[C@H](O)[C@H](C)O2)Oc2ccc(cc2Cl)[C@H]1O [vancomycin]
[4]
  MIC: 512 mg/L (≈ 353 µM)

## CC(=O)OC1CC2(C)C(CC(O)C3C4(C)CCC(O)C(C)C4CCC32C)C1C(CCCC(C)C)C(=O)O (stereo not shown) [compound 28]
S. aureus ATCC 29213 [2]
  antibacterial activity relative to FA: modest decreases in potency relative to FA

## CC(=O)O[C@H]1C[C@@]2(C)[C@@H](C[C@@H](O)[C@H]3[C@@]4(C)CC[C@@H](O)[C@@H](C)[C@@H]4CC[C@@]32C)/C1=C(\CCC=C(C)C)C(=O)O [FA, Fusidic acid, reference compound]
[5]; L461K mutation
  increase in MIC upon resistance: > 2048 fold
[5]; S. aureus clinical strains with EF-G L461K mutation
  MIC: > 256 mg/L
[5]; five S. aureus clinical isolates with EF-G V90I, H457Q, L461K, A655V
  MIC: > 256 mg/L
[5]; staphylococcal clinical isolates that carry the fusC gene
  MIC range: 2 to 64 mg/L
[5]; strains that possess the fusB gene
  MIC range: 4 to 1024 mg/L
[6]
  Cmax: greater than 130 μg/mL
  half-life: 10 to 14 h
E. faecium ATCC 19434; Enterococcus faecium, ATCC19434
  MIC: 2 mg/L (≈ 3.87 µM)
[7]
  S. aureus strains susceptible to FA: 99.7%
S. aureus ATCC 29213 [2]; Staphylococcus aureus, ATCC29213
  MIC: 0.125 mg/L (≈ 0.242 µM)
S. aureus (FA-32X-B)
  bacterial burden in thigh: no efficacy
[8]
  tolerability in mice, multiple doses: well tolerated
[3]; Homo sapiens, HFF-1, 72 h
  IC50: > 50 µM
[4]
  activity against VRE clinical isolates: retained potent activity
[9]
  activity against clinical isolates of S. aureus: no cross-resistance with vancomycin and retained potent activity

## CC(=O)OC1CC2(C)C(CC(=O)C3C4(C)CCC(O)C(C)C4CCC32C)C1=C(CCC=C(C)C)C(=O)O (stereo not shown) [compound 10]
S. aureus ATCC 29213 [2]
  MIC fold worse than FA: 4–8 fold

## CC(=O)O[C@H]1C[C@@]2(C)[C@@H](C[C@@H](O)[C@H]3[C@@]4(C)CC[C@@H](O)[C@@H](C)[C@@H]4CC[C@@]32C)/C1=C(\CCC=C1CCOCC1)C(=O)O [compound 27]
S. aureus ATCC 29213 [1]
  resistance frequency relative to FA: worse resistance frequency relative to FA
S. aureus ATCC 29213 [2]; S. aureus ATCC 29213, CLSI
  MIC: 0.125 mg/L (≈ 0.224 µM)
S. aureus ATCC 29213 [2]
  antibacterial activity relative to FA: equipotent activity to FA
[3]; HFF-1 cells, 72 h
  IC50: > 50 µM
S. aureus
  shift in MIC in 50% human serum compared to FA: very similar

## CC(=O)OC1CC2(C)C(CC(O)C3C4(C)CCC(O)C(C)C4CCC32C)C1=C(CCC=C1CCCC1)C(=O)O (stereo not shown) [FA-CP]
E. faecium ATCC 19434; sensitive strain E. faecium ATCC 19434
  MIC: 2 mg/L (≈ 3.68 µM)
[10]; highest MIC of colonies generated from FA-CP
  fold increase in MIC from wild-type (WT) S. aureus: 512 fold
[10]; resistance mutants generated at 32X the MIC
  highest MIC observed for colonies generated from FA-CP: 64 mg/L
[10]; strain FA-CP-32X-1, EF-G H457Y
  MIC for FA-CP: 32 mg/L
[10]; strain FA-CP-32X-2, EF-G H457Y
  MIC for FA-CP: 64 mg/L
[10]; strain FA-CP-32X-3, EF-G H457Y
  MIC for FA-CP: 64 mg/L
[10]; strain FA-CP-32X-4, EF-G H457Y
  MIC for FA-CP: 32 mg/L
[10]; strain FA-CP-32X-5, EF-G H457Y
  MIC for FA-CP: 64 mg/L
[10]; strain FA-CP-32X-6, EF-G H457Y
  MIC for FA-CP: 64 mg/L
[10]; strain FA-CP-32X-7, EF-G H457Y
  MIC for FA-CP: 64 mg/L
[10]; strain FA-CP-32X-8, EF-G H457Y
  MIC for FA-CP: 64 mg/L
[10]; strain FA-CP-32X-9, EF-G H457Y
  MIC for FA-CP: 32 mg/L
[10]; strain FA-CP-32X-10, EF-G D434N
  MIC for FA-CP: 32 mg/L
[10]; strain FA-CP-32X-11, EF-G H457Y
  MIC for FA-CP: 32 mg/L
[10]; strain FA-CP-32X-12, EF-G D434N
  MIC for FA-CP: 32 mg/L
[10]; strain FA-CP-32X-13, EF-G H457Y
  MIC for FA-CP: 64 mg/L
[10]; strain FA-CP-32X-14, EF-G H457Y
  MIC for FA-CP: 32 mg/L
[10]; strain FA-CP-32X-15, EF-G H457Y
  MIC for FA-CP: 64 mg/L
[10]; strain FA-CP-32X-16, EF-G F88L
  MIC for FA-CP: 64 mg/L
[10]; strain FA-CP-32X-17, EF-G F88L
  MIC for FA-CP: 64 mg/L
[10]; strain FA-CP-32X-18, EF-G H457Y
  MIC for FA-CP: 64 mg/L
[10]; strain FA-CP-32X-19, EF-G H457Y
  MIC for FA-CP: 32 mg/L
[10]; strain FA-CP-32X-20, EF-G H457Y
  MIC for FA-CP: 32 mg/L
[11]; 11 FA-resistant strains
  improvement in activity against FA-resistant strains relative to FA: 2–8 fold
[11]; FA-resistant strain FA-4X-A, EF-G T385N
  MIC: 2 mg/L (≈ 3.68 µM)
[11]; FA-resistant strain FA-4X-B, EF-G T385N
  MIC: 2 mg/L (≈ 3.68 µM)
[11]; FA-resistant strain FA-8X-A, EF-G T385N
  MIC: 2 mg/L (≈ 3.68 µM)
[11]; FA-resistant strain FA-8X-B, EF-G R464L
  MIC: 8 mg/L (≈ 14.7 µM)
[11]; FA-resistant strain FA-16X-A, EF-G H457Y
  MIC: 64 mg/L (≈ 118 µM)
[11]; FA-resistant strain FA-32X-A, EF-G F88L
  MIC: 128 mg/L (≈ 236 µM)
[11]; FA-resistant strain FA-32X-B, EF-G P406L
  MIC: 4 mg/L (≈ 7.37 µM)
[11]; FA-resistant strain FA-32X-C, EF-G H457L
  MIC: 128 mg/L (≈ 236 µM)
[11]; FA-resistant strain FA-32X-D, EF-G T436I
  MIC: 2 mg/L (≈ 3.68 µM)
[11]; FA-resistant strain FA-32X-E, EF-G H457N
  MIC: 128 mg/L (≈ 236 µM)
[11]; FA-resistant strain FA-32X-F, EF-G D434N
  MIC: 32 mg/L (≈ 59 µM)
S. aureus ATCC 29213 [1]
  resistance frequency relative to FA: modest improvement in resistance frequency at 2 and 32X the MIC
S. aureus ATCC 29213 [2]; S. aureus ATCC 29213, CLSI
  MIC: 0.125 mg/L (≈ 0.23 µM)
S. aureus ATCC 29213 [2]
  antibacterial activity relative to FA: equipotent activity to FA
S. aureus (FA-32X-B)
  bacterial burden in thigh: reductions in bacterial burden
[12]; 50 mg/kg, intraperitoneal injection, once-a-day for 4 days
  tolerability in mice, multiple doses: well tolerated
[12]; single dose of 50 mg/kg, IP
  tolerability in mice, single dose: well tolerated
[3]; HFF-1 cells, 72 h
  IC50: > 50 µM
S. aureus ATCC BAA-1721
  MIC: 8 mg/L (≈ 14.7 µM)
[4]
  activity against VRE clinical isolates: retained potent activity
[9]
  activity against clinical isolates of S. aureus: no cross-resistance with vancomycin and retained potent activity
S. aureus
  shift in MIC in 50% human serum compared to FA: very similar

## CC(=O)OC1CC2(C)C(CC(O)C3C4(C)CCC(=O)C(C)C4CCC32C)C1=C(CCC=C(C)C)C(=O)O (stereo not shown) [compound 5]
S. aureus ATCC 29213 [2]
  MIC fold worse than FA: 4–8 fold

## CC(=O)O[C@H]1C[C@@]2(C)[C@@H](C[C@@H](O)[C@H]3[C@@]4(C)CC[C@@H](O)[C@@H](C)[C@@H]4CC[C@@]32C)/C1=C(\CCC=C(C)C)C(=O)O [sodium fusidate]
[8]; ip, 50 mg/kg
  tolerability in mice, single dose: well tolerated
